What was measured:
RAW264.7 = assay: Anti-inflammatory activity in mouse RAW264.7 cells assessed as inhibition of LPS-induced NO production preincubated for 30 mins followed by LPS stimulation and measured after 24 hrs by Griess reagent based colorimetric method; type: functional, cell-based
How it was run: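 RAW264.7 murine macrophages in DMEM with 10% supplement, 37 °C, 5% CO2, grown 24 h before treatment. Test agents at several concentrations added 30 min before 1 μg/mL LPS (or no LPS). After 24 h, supernatant mixed with Griess reagents I and II; absorbance at 560 nm. IC50 derived only where cell activity at 50 μM stayed ≥50%. L-NIL as positive control.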

[1] = Cytotoxicity against mouse RAW264.7 cells assessed as cellular metabolic activity at 50 uM after 48 hrs by MTT assay relative to control; type: ADME, cell-based; conditions: read-out: Activity
How it was run: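 RAW264.7 cells at 5 × 10^4 cells/mL exposed to 50 μM test agent (DMSO solution) for 48 h. MTT then added at 5 mg/mL in sterile PBS for 4 h; formazan dissolved in DMSO and absorbance read at 490 nm. Triplicate treatments.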

SMILES | IC50 (RAW264.7) [µM] | viability at 48 h, 50 µM [1] [%]
COC(=O)/C(C)=C1/C(=O)[C@H](O)[C@]2(C)C3=C(C[C@@H]4[C@]5(OC(=O)C6=C5C[C@H]5[C@](O)(COC(=O)/C(C)=C/COC(=O)CCC(=O)OC6)[C@H]6C[C@H]6[C@]45C)[C@H]31)[C@H]1C[C@H]12 | 25.5 | 66.5
COC(=O)/C(C)=C1\C(=O)[C@H](O)[C@]2(C)C3=C(C[C@@H]4[C@]5(OC(=O)C(CO)=C5C[C@H]5[C@H](COC(C)=O)[C@H]6C[C@H]6[C@]45C)[C@H]31)[C@H]1C[C@H]12 | 3.7 | 97
CC(=N)NCCCC[C@H](N)C(=O)O [L-NIL] | 7 | 93.3
C/C=C(\C)C(=O)OC[C@]1(O)[C@H]2C[C@H]2[C@]2(C)[C@@H]3C[C@@]4(O)C5=C(C6=C(C)C(=O)O[C@]6(O)[C@H](O)[C@@]5(C)[C@@H]5C[C@@H]54)[C@@]34OC(=O)C(COC(C)=O)=C4C[C@@H]12 [SARCANDROLIDE D] |  | < 50
CC1=C2C3=C4[C@@](C)(C(=O)[C@@]2(O)OC1=O)[C@@H]1C[C@@H]1[C@@]4(O)C[C@@H]1[C@]32OC(=O)C3=C2C[C@H]2[C@](O)(COC(=O)/C(C)=C/COC(=O)CCC(=O)OC3)[C@H]3C[C@H]3[C@]12C [SPICACHLORANTIN B] |  | < 50
COC(=O)/C(C)=C1\C(=O)[C@H](O)[C@@]2(C)[C@@H]3C[C@@H]3[C@@]34CCC5=C6C3=C(C(=O)[C@H](O)[C@@]6(C)[C@@H]3C[C@H]53)[C@](C)(C(=O)OC)[C@@H]1[C@@]24O |  | < 50
C/C=C(\C)C(=O)OC[C@]1(O)[C@H]2C[C@H]2[C@]2(C)[C@@H]3CC4=C5[C@H](/C(=C(/C)C(=O)OC)C(=O)[C@H](O)[C@@]5(C)[C@@H]5C[C@H]45)[C@@]34OC(=O)C(COC(C)=O)=C4C[C@@H]12 |  | < 50
COC(=O)CCC(=O)OCC1=C2C[C@H]3[C@](O)(COC(=O)/C=C(\C)CO)[C@H]4C[C@H]4[C@]3(C)[C@@H]3CC4=C5[C@H](/C(=C(\C)C(=O)OC)C(=O)[C@H](O)[C@@]5(C)[C@@H]5C[C@H]45)[C@]23OC1=O | 23.1 | 71.5
COC(=O)/C(C)=C1\C(=O)[C@H](O)[C@]2(C)C3=C(C[C@@H]4[C@]5(OC(=O)C6=C5C[C@H]5[C@](O)(COC(=O)/C=C(\C)COC(=O)CCC(=O)OC6)[C@H]6C[C@H]6[C@]45C)[C@H]31)[C@H]1C[C@H]12 [SHIZUKAOL F] | > 50 | 53.1
CO[C@@]12OC(=O)C(C)=C1C1=C3[C@](C)([C@@H]4C[C@@H]4[C@@]3(O)C[C@@H]3[C@]14OC(=O)C1=C4C[C@H]4[C@](O)(COC(=O)/C(C)=C/COC(=O)CCC(=O)OC1)[C@H]1C[C@H]1[C@]34C)[C@H]2O |  | < 50
COC(=O)/C(C)=C1\C(=O)[C@H](O)[C@]2(C)C3=C(C[C@@H]4[C@]5(OC(=O)C6=C5C[C@H]5[C@](O)(COC(=O)/C(C)=C/COC(=O)CCC(=O)OC6)[C@H]6C[C@H]6[C@]45C)[C@H]31)[C@H]1C[C@H]12 [SHIZUKAOL B] | > 50 | 55.4
CC1=C2C3=C4[C@](C)([C@@H]5C[C@@H]5[C@@]4(O)C[C@@H]4[C@]35OC(=O)C3=C5C[C@H]5[C@](O)(COC(=O)/C=C(\C)COC(=O)CCC(=O)OC3)[C@H]3C[C@H]3[C@]45C)[C@@H](O)[C@@]2(O)OC1=O |  | < 50
